Drawing on ChEMBL document CHEMBL3875220, “Development of new inhibitors for N-acylethanolamine-hydrolyzing acid amidase as promising tool against bladder cancer” (Bioorg Med Chem, 2017), this text covers inhibition, IC50 and Activity for 8 compounds.

Molecules are shown by their SMILES. The source made the active and inactive calls. No cut-off for these calls is given here.

One may read the IC50 as the concentration that inhibits the measured activity by half.

Test [1] addresses T1, N-acylethanolamine-hydrolyzing acid amidase (Homo sapiens) (UniProt Q02083).
T1 sequence (whole entry): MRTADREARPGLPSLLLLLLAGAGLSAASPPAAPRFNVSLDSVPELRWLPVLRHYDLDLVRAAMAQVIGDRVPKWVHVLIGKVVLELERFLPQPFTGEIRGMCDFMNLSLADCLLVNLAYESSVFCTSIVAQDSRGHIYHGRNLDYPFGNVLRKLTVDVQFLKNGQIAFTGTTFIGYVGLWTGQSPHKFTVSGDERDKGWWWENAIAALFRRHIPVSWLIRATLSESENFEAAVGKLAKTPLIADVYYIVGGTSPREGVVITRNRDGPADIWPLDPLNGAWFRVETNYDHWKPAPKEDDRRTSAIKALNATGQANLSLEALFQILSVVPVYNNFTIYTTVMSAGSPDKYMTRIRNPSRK
Put plainly: (§1) Inhibition of recombinant human NAAA using PAMCA as substrate preincubated for 30 mins followed by substrate addition measured every 3 mins for 2.5 hrs by fluorescence HTS method. The essentials:
(§2)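 Human recombinant NAAA (25 ng, purity >95%) was used in 100 mM sodium acetate buffer and preincubated with inhibitor in DMSO for 30 min at room temperature. PAMCA was then added to a final 10 µM. Released 7-amino-4-methylcoumarin fluorescence was read at 460 nm every 3 min. […] Linearity was checked at 5–100 µM over 5 h.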

Test [2] has as its target T2, N-acylethanolamine-hydrolyzing acid amidase (Homo sapiens, UniProt Q02083).
T2 sequence (Q02083 whole entry): T1 sequence (whole entry)
Described as §1. The essentials:
as §2

Test [3] is described as follows: Antiproliferative activity against human RT4 cells after 72 hrs by MTT assay. It is filed as functional, cell-based. The following applies: RT-4, 72 h. The essentials: (§3)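 Human bladder cancer cells were kept in RPMI 1640 with 10% FBS and penicillin/streptomycin at 37 °C, 5% CO₂. They were seeded at 5 × 10³ cells/well and exposed to serial log dilutions from 100 to 0.1 µM for 72 h, with DMSO for controls. Read-out was MTT, with formazan dissolved in DMSO and read at 570 nm. IC50 was the concentration inhibiting 50% relative to untreated controls. Three or more experiments in triplicate; mean ± SD.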
For orientation: Tetrazolium assays rely on reduction of a dye to a coloured formazan, in cell work by metabolically active cells.

The nature of test [4]: Antiproliferative activity against human RT112 cells after 72 hrs by MTT assay. It counts as functional, cell-based. The following applies: RT-112, 72 h. The procedure, abridged:
as §3

Test [5] in a line: Antiproliferative activity against human 5637 cells after 72 hrs by MTT assay. It counts as functional, cell-based. The following applies: Homo sapiens, 5637, 72 h. The essentials: as §3
In test [6] the target is T1, N-acylethanolamine-hydrolyzing acid amidase (Homo sapiens). As to the kind of experiment: Competitive inhibition of recombinant human NAAA at 100 uM in presence of varying levels of PAMCA as substrate preincubated for 30 mins followed by substrate addition measured every 3 mins for 2.5 hrs by Lineweaver-Burk plot analysis. The essentials: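 Human recombinant NAAA was used with PAMCA as substrate at varying concentrations, using the fluorescence assay in acetate buffer. Vmax and KM were derived from Michaelis–Menten fits, and inhibition mode was assigned from Lineweaver–Burk plots of 1/V against 1/[PAMCA].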

Test [7] has the same target. Put plainly: Inhibition of recombinant human NAAA at 5 to 100 uM using PAMCA as substrate preincubated for 30 mins followed by substrate addition measured every 3 mins for 5 hrs by fluorescence HTS method. The procedure, abridged:
as §2

The target is the same in test [8]. As to the kind of experiment: Reversible inhibition of recombinant human NAAA at 50 to 100 uM preincubated for 20 mins followed by 20-fold dilution and PAMCA substrate addition by fluorescence HTS method. The procedure, abridged: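 Reversibility test: human recombinant NAAA was incubated with inhibitor at 50 or 100 µM final for 20 min. The mixture was diluted twenty-fold and fresh inhibitor added (2.5–50 µM for the 50 µM series, 5–100 for the 100 µM series). The reaction was started with PAMCA and fluorescence was read. Activity was compared between the paired conditions.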

The subject of a further test is RT-112. As to the kind of experiment: (§4) Anti-migratory activity against human RT112 cells at 40 nM after 24 hrs by wound healing assay relative to control. It counts as functional. The procedure, abridged:
(§5)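 RT112 cells seeded at 5 × 10⁵ cells/well to give a sub-confluent monolayer, then scratched (~1 mm wide). Debris was removed and medium replaced with medium containing inhibitor at 40 nM, with DMSO only for controls. Phase-contrast images were taken at 0 and 24 h. Wound closure was calculated as the initial wound area minus the cell-free area remaining at 24 h. Three or more experiments in triplicate; mean ± SD; Student's t-test.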

For test [9], the target named is T1, N-acylethanolamine-hydrolyzing acid amidase (Homo sapiens). Put plainly: Inhibition of NAAA in human RT112 cells assessed as increase in N-palmitoylethanolamide level at 40 uM after 24 hrs by HPLC-MS/MS analysis. It is filed as cell-based. The following applies: RT-112. The procedure, abridged: (§6)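 RT112 cells were treated with 40 µM inhibitor for 24 h. Cells and supernatant were pooled (1 ml) and spiked with d4-SEA and d4-LNEA internal standards. Protein was precipitated with cold acetone, and the supernatant was purified by SPE and stored at −80 °C. NAEs were quantified by LC-TripleTOF MS and reported in ng/ml as mean ± SD.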

Test [10] shares this target. As to the kind of experiment: Inhibition of NAAA in human RT112 cells assessed as increase in N-stearoylethanolamide level at 40 uM after 24 hrs by HPLC-MS/MS analysis. It is filed as cell-based. The following applies: RT-112. The procedure, abridged:
as §6

For test [11] the target is unchanged. Put plainly: Inhibition of NAAA in human RT112 cells assessed as increase in N-oleoylethanolamide level at 40 uM after 24 hrs by HPLC-MS/MS analysis. It counts as cell-based. The following applies: RT-112. The essentials:
as §6

The subject of the next test is HT-1376. As to the kind of experiment: Antiproliferative activity against human HT-1376 cells after 72 hrs by MTT assay. It is filed as functional, cell-based. The following applies: HT-1376, 72 h. The essentials: as §3
Test [12] is described as follows: as §4. It is filed as functional, RT-112. The essentials:
as §5

Consider `CCCCCCCCCCCCCCCCNC(=O)c1ccncc1`, for which the inhibition entry in [1] is “Dose-dependent effect”. The concentration for half-maximal inhibition (IC50) came to 98 µM in [2], 41.7 µM in [3], 76.2 µM in test [4] and 51.2 µM in test [5].

`CCCCCCCCCCCCCCCNC(=O)CCO`: the inhibition result in test [6], in test [7], in [8], in test [9], in [10] and in test [11] was “Active” in each case. Further, the half-inhibitory concentration (IC50) in [2] was found to be 34 µM; in test [4], 58.3 µM; in test [5], 40 µM. In addition, the outcome with RT-112 was Active.

As to `CCCCCCCCCCCCCCCCNC(=O)[C@@H](O)c1ccccc1`, the inhibition entry in [1] is “Dose-dependent effect”. The IC50 in [2] was 78 µM; in test [3], greater than 100 µM; in test [4], 25 µM; in test [5] it was 18.8 µM.

With `CCCCCCCCCCCCCCCCNC(=O)[C@H](O)c1ccccc1`, the inhibition entry in [6] and in test [8] was “Active” in each case. The inhibition entry in test [1] was “Dose-dependent effect”. In addition, the IC50 was 20 µM in test [2], 3.5 µM in [3], 28.3 µM in [4] and 25 µM in test [5].

In the case of `CCCCCCCCCCCCCCCCNC(=O)c1ccccc1`, the IC50 in test [2] and in test [5] was 45 µM each time. Also, in test [7], the inhibition entry is “Active”.

Turning to `CCCCCCCCCCCCCCCCNC(=O)c1ccccc1O`, the inhibition result in test [6], in test [9], in test [10] and in test [11] was “Active” in each case. In addition, in [1], the inhibition entry is “Dose-dependent effect”. For the same compound, the IC50 in test [2] amounted to 11 µM; in [3] it was 63.3 µM; in [4] it was 5.75 µM; in test [5], 11.2 µM; in the test with HT-1376, 10.2 µM. The Activity in test [12] stood at 50%.

As to `CCCCCCCCCCCCCCCNC(=O)c1ccc2ccccc2c1`, in [2], the 50% inhibitory concentration (IC50) is greater than 100 µM.

As for `CCCCCCCCCCCCCCCCNC(=O)c1cc(O)ccc1O`, the inhibition result in test [6], in test [9], in test [10] and in [11] was “Active” each time. The inhibition result in [1] was “Dose-dependent effect”. Also, the IC50 in test [2] was found to be 38 µM; in test [4] it was 7 µM; in test [5], 7.25 µM; with HT-1376 it was 9.5 µM. The Activity in test [12] worked out at 80%.
